Data reported in ChEMBL document CHEMBL2413022, “3-Aryl-4-acyloxyethoxyfuran-2(5H)-ones as inhibitors of tyrosyl-tRNA synthetase: synthesis, molecular docking and antibacterial evaluation” (Bioorg Med Chem, 2013).
Converted amounts (≈) assume the structure as drawn.

Experiments:
Candida albicans = assay: Antifungal activity against Candida albicans ATCC 10231 by MTT assay; type: functional
Method in brief: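 LB medium; inoculum about 10⁵ cfu/mL with serially diluted compound (medium-only blank), incubated at 28 °C. MTT in PBS (3 mg/mL) added, 4–5 h at room temperature. Dye extracted 8–10 h in 10% SDS with 5% isopropanol and HCl. OD read at 570 nm, control OD 1.0–2.0; MIC50 from absorbance.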

Pseudomonas aeruginosa = assay: Antibacterial activity against Pseudomonas aeruginosa ATCC 27853 by MTT assay; type: functional
Method in brief: (§1)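 LB medium; inoculum about 10⁵ cfu/mL added to serially diluted compound (medium-only blank) and incubated at 37 °C. Then MTT in PBS (3 mg/mL) added, 4–5 h at room temperature. Medium removed, dye extracted 8–10 h in 10% SDS with 5% isopropanol and HCl. Read OD 570 nm, control OD kept at 1.0–2.0; MIC50 taken from absorbance.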

Staphylococcus aureus = assay: Antibacterial activity against Staphylococcus aureus ATCC 25923 by MTT assay; type: functional; method in brief: as §1
[1] = Inhibition of Staphylococcus aureus tyrosyl-tRNA synthetase expressed in Escherichia coli using L-[ring-3,5-3H] tyrosine as substrate preincubated for 10 mins by liquid scintillation counting analysis
Method in brief: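 Enzyme purified to about 98% (SDS–PAGE). Aminoacylation at 37 °C, final 100 mM Tris/Cl pH 7.9, 50 mM KCl. TyrRS (0.2 nM) preincubated with a range of inhibitor concentrations for 10 min at room temperature, then pre-warmed mixture added. Aliquots quenched in ice-cold 7% TCA at set intervals, filtered, counted by liquid scintillation.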

Escherichia coli = assay: Antibacterial activity against Escherichia coli ATCC 35218 by MTT assay; type: functional; method in brief: as §1

SMILES | MIC50 (Candida albicans) [µg/mL] | MIC50 (Pseudomonas aeruginosa) [µg/mL] | MIC50 (Staphylococcus aureus) [µg/mL] | IC50 [1] [µM] | MIC50 (Escherichia coli) [µg/mL]
CCn1cc(C(=O)O)c(=O)c2cc(F)c(N3CCNCC3)cc21 [NORFLOXACIN] |  | 2.1 (≈ 6.58 µM) |  |  | 
O=C1OCC(OCCOC(=O)c2ccccc2[N+](=O)[O-])=C1c1ccccc1 | > 100 | 35.5 (≈ 96.1 µM) | 24.3 (≈ 65.8 µM) | 18.2 | 17.5 (≈ 47.4 µM)
O=C1OCC(OCCOC(=O)c2ccc(O)cc2)=C1c1ccccc1 | 23 (≈ 67.6 µM) | 21.3 (≈ 62.6 µM) | 23.3 (≈ 68.5 µM) | 11.2 | 19.5 (≈ 57.3 µM)
CCCCCC(=O)OCCOC1=C(c2ccccc2)C(=O)OC1 | 21.4 (≈ 67.2 µM) | 60.8 (≈ 191 µM) | 43 (≈ 135 µM) | 47.8 | > 100
O=C1OCC(OCCOC(=O)c2ccccc2Cl)=C1c1ccccc1 | > 100 | 52.7 (≈ 147 µM) | 72.9 (≈ 203 µM) | 56.8 | 17.9 (≈ 49.9 µM)
COc1ccccc1C(=O)OCCOC1=C(c2ccccc2)C(=O)OC1 | > 100 | 73.6 (≈ 208 µM) | > 100 | 64.7 | > 100
O=C(Cc1cccc(Cl)c1)OCCOC1=C(c2ccccc2)C(=O)OC1 | > 100 | 83.1 (≈ 223 µM) | > 100 | > 100 | > 100
O=C1OCC(OCCOC(=O)c2cccc([N+](=O)[O-])c2)=C1c1ccccc1 | > 100 | > 100 | > 100 | > 100 | 9.4 (≈ 25.5 µM)
CCCC(=O)OCCOC1=C(c2ccccc2)C(=O)OC1 | 88.7 (≈ 306 µM) | 98.1 (≈ 338 µM) | 41.3 (≈ 142 µM) | 84.6 | > 100
CC(=O)N1CCN(c2ccc(OCC3COC(Cn4ccnc4)(c4ccc(Cl)cc4Cl)O3)cc2)CC1 (centres undefined) [KETOCONAZOLE] | 3.8 (≈ 7.15 µM) |  |  |  | 
O=C1OCC(OCCOC(=O)c2ccccc2O)=C1c1ccccc1 | > 100 | 47.8 (≈ 140 µM) | 24.9 (≈ 73.2 µM) | 41.4 | 15.7 (≈ 46.1 µM)
O=C1OCC(OCCOC(=O)c2ccc([N+](=O)[O-])cc2)=C1c1ccccc1 | 2.7 (≈ 7.31 µM) | 11.4 (≈ 30.9 µM) | 24.5 (≈ 66.3 µM) | 5.2 | 5 (≈ 13.5 µM)
O=C1OCC(OCCOC(=O)c2cc(Cl)ccc2Cl)=C1c1ccccc1 | > 100 | 2.9 (≈ 7.37 µM) | 24.8 (≈ 63.1 µM) | 5.2 | 13.9 (≈ 35.3 µM)
CCCCCCCC(=O)OCCOC1=C(c2ccccc2)C(=O)OC1 | > 100 | 56.8 (≈ 164 µM) | > 100 | 41 | 48.8 (≈ 141 µM)
O=C(Cc1ccc(O)cc1)OCCOC1=C(c2ccc(Cl)cc2)C(=O)OC1 | > 100 | 15.5 (≈ 39.9 µM) | 27.4 (≈ 70.5 µM) | 7.9 | > 100
Cc1ccccc1C(=O)OCCOC1=C(c2ccccc2)C(=O)OC1 | > 100 | 90.2 (≈ 267 µM) | > 100 | > 100 | 19.3 (≈ 57 µM)
COc1ccc(CC(=O)OCCOC2=C(c3ccccc3)C(=O)OC2)cc1OC | 92.3 (≈ 232 µM) | > 100 | > 100 | 83.8 | > 100

Further compounds by falling MIC50 (Staphylococcus aureus), results first:

MIC50 (Candida albicans) [µg/mL] | MIC50 (Pseudomonas aeruginosa) [µg/mL] | MIC50 (Staphylococcus aureus) [µg/mL] | IC50 [1] [µM] | MIC50 (Escherichia coli) [µg/mL] | SMILES
> 100 | 44.8 (≈ 138 µM) | 22.8 (≈ 70.1 µM) | 26 | 18.6 (≈ 57.2 µM) | O=C1OCC(OCCOC(=O)c2cccnc2)=C1c1ccccc1
> 100 | 68.1 (≈ 192 µM) | 22.5 (≈ 63.5 µM) | > 100 | 53.6 (≈ 151 µM) | O=C(Cc1ccc(O)cc1)OCCOC1=C(c2ccccc2)C(=O)OC1
> 100 | 18.1 (≈ 48.3 µM) | 21.9 (≈ 58.5 µM) | 17.7 | > 100 | O=C1OCC(OCCOC(=O)c2ccc3ccccc3c2)=C1c1ccccc1
95.4 (≈ 243 µM) | 22.7 (≈ 57.7 µM) | 19.9 (≈ 50.6 µM) | 33.4 | 2.9 (≈ 7.37 µM) | O=C1OCC(OCCOC(=O)c2ccc(Cl)c(Cl)c2)=C1c1ccccc1
> 100 | > 100 | 19.9 (≈ 55.8 µM) | 75.3 | > 100 | O=C1OCC(OCCOC(=O)c2ccc(O)c(O)c2)=C1c1ccccc1
23.4 (≈ 69.2 µM) | 37.7 (≈ 111 µM) | 18.3 (≈ 54.1 µM) | 17.8 | > 100 | Cc1ccc(C(=O)OCCOC2=C(c3ccccc3)C(=O)OC2)cc1
22.9 (≈ 58.2 µM) | 21.3 (≈ 54.2 µM) | 18.2 (≈ 46.3 µM) | 16.5 | 12.8 (≈ 32.6 µM) | O=C1OCC(OCCOC(=O)c2ccc(Cl)cc2Cl)=C1c1ccccc1
> 100 | 13.4 (≈ 41.3 µM) | 17.8 (≈ 54.9 µM) | 12.8 | > 100 | O=C1OCC(OCCOC(=O)c2ccccc2)=C1c1ccccc1
> 100 | 2.4 (≈ 6.12 µM) | 17.5 (≈ 44.6 µM) | 4.3 | 23.3 (≈ 59.4 µM) | O=C1OCC(OCCOC(=O)c2cccc(C(F)(F)F)c2)=C1c1ccccc1
78.4 (≈ 219 µM) | 14.5 (≈ 40.4 µM) | 17.2 (≈ 47.9 µM) | 8.8 | > 100 | O=C1OCC(OCCOC(=O)c2ccc(Cl)cc2)=C1c1ccccc1
> 100 | > 100 | 16.5 (≈ 46.3 µM) | 93.6 | > 100 | O=C(Cc1ccc(F)cc1)OCCOC1=C(c2ccccc2)C(=O)OC1
> 100 | 15.8 (≈ 40.5 µM) | 16.1 (≈ 41.2 µM) | 16.8 | > 100 | O=C1OCC(OCCOC(=O)c2ccc3cc(O)ccc3c2)=C1c1ccccc1
> 100 | 16.7 (≈ 49.4 µM) | 15.8 (≈ 46.7 µM) | 8.1 | > 100 | Cc1cccc(C(=O)OCCOC2=C(c3ccccc3)C(=O)OC2)c1
> 100 | 22 (≈ 52.7 µM) | 15.4 (≈ 36.9 µM) | 48.1 | 78.7 (≈ 189 µM) | O=C(Cc1ccc(Br)cc1)OCCOC1=C(c2ccccc2)C(=O)OC1
> 100 | 36.7 (≈ 103 µM) | 15.3 (≈ 42.9 µM) | 50.2 | > 100 | O=C1OCC(OCCOC(=O)c2ccc(O)cc2O)=C1c1ccccc1
15.6 (≈ 39.9 µM) | 13.2 (≈ 33.8 µM) | 14.9 (≈ 38.1 µM) | 5.7 | > 100 | O=C(Cc1ccc(F)cc1)OCCOC1=C(c2ccc(Cl)cc2)C(=O)OC1
4.2 (≈ 9.3 µM) | 4.6 (≈ 10.2 µM) | 13.6 (≈ 30.1 µM) | 3.5 | 16.6 (≈ 36.8 µM) | O=C(Cc1cccc(Br)c1)OCCOC1=C(c2ccc(Cl)cc2)C(=O)OC1
> 100 | 17.7 (≈ 43.5 µM) | 13.3 (≈ 32.7 µM) | 9.3 | 45.6 (≈ 112 µM) | O=C(Cc1ccc(Cl)cc1)OCCOC1=C(c2ccc(Cl)cc2)C(=O)OC1
13.1 (≈ 29 µM) | 20.6 (≈ 45.6 µM) | 13 (≈ 28.8 µM) | 16.7 | 14.3 (≈ 31.7 µM) | O=C(Cc1ccc(Br)cc1)OCCOC1=C(c2ccc(Cl)cc2)C(=O)OC1
18.1 (≈ 52.9 µM) | 13.8 (≈ 40.3 µM) | 8.2 (≈ 24 µM) | 7.5 | > 100 | O=C1OCC(OCCOC(=O)c2ccc(F)cc2)=C1c1ccccc1
2.5 (≈ 6.14 µM) | 2.5 (≈ 6.14 µM) | 5.2 (≈ 12.8 µM) | 1.1 | 7.6 (≈ 18.7 µM) | O=C(Cc1cccc(Cl)c1)OCCOC1=C(c2ccc(Cl)cc2)C(=O)OC1
> 100 | 14.4 (≈ 40.4 µM) | 2.2 (≈ 6.17 µM) | 6.7 | > 100 | O=C1OCC(OCCOC(=O)c2cc(O)cc(O)c2)=C1c1ccccc1
1.2 (≈ 3.05 µM) | 1.5 (≈ 3.81 µM) | 2 (≈ 5.09 µM) | 0.9 | 4.3 (≈ 10.9 µM) | O=C1OCC(OCCOC(=O)c2cccc(Cl)c2)=C1c1ccc(Cl)cc1
 |  | 1.5 (≈ 3.1 µM) |  | 3.5 (≈ 7.22 µM) | NC[C@H]1O[C@H](O[C@H]2[C@H](O)[C@@H](O[C@H]3O[C@H](CO)[C@@H](O)[C@H](N)[C@H]3O)[C@H](N)C[C@@H]2N)[C@H](O)[C@@H](O)[C@@H]1O [KANAMYCIN]
